Paper PMC6543826 (Bioorganic chemistry, 2018)
Several values for one entry are separate records, joined by “and”; a condition that tells them apart may be missing. Equal values may be shown once. Read-outs that look alike come from different tables or passages of the source. Each block holds one compound with its values, some of them ahead of it.

How the values were obtained:
[1] = target: ERK2 (Rattus norvegicus, UniProt P63086); assay: in vitro radioactive kinase assay, Ets-1 phosphorylation by ERK2; type: biochemical; settings: 100 μM ATP /10mM Ets-1
ERK2, sequence (P63086 whole entry): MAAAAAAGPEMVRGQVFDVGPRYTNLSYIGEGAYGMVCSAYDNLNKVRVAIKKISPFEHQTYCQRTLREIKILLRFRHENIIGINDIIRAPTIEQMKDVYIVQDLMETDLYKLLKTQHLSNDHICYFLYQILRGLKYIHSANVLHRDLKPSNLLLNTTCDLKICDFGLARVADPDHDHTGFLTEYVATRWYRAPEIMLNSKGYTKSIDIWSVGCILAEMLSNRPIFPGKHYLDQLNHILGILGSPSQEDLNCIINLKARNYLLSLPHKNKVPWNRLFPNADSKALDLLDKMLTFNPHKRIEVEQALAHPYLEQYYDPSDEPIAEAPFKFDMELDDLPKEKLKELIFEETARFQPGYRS
How it was run: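 Activated rat ERK2 (2 nM) was tested with His-Ets-1 (1–138) at 28–30 °C in HEPES pH 7.5 buffer with 11 mM MgCl2, BSA and 5% DMSO. Reactions were started with [γ-32P]ATP (10 or 100 μM).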

[2] = system: M14; assay: cells; type: cell-based; settings: M14, 10^−5 M, 48 h
[3] = system: SF-539; assay: cells; type: cell-based; settings: SF-539, 10^−5 M, 48 h
[4] = system: IGROV1; assay: cells; type: cell-based; settings: IGROV1, 10^−5 M, 48 h
[5] = system: ACHN; assay: cells; type: cell-based; settings: 10^−5 M, 48 h
[6] = system: MALME-3M; assay: cells; type: cell-based; settings: MALME-3M, 10^−5 M, 48 h
[7] = system: SK-MEL-28; assay: cells; type: cell-based; settings: SK-MEL-28, 10^−5 M, 48 h
[8] = system: NCI-H226; assay: cells; type: cell-based; settings: NCI-H226, 10^−5 M, 48 h
[9] = system: K-562; assay: cells; type: cell-based; settings: K-562, 10^−5 M, 48 h
[10] = system: PC-3; assay: cells; type: cell-based; settings: PC-3, 10^−5 M, 48 h
[11] = system: NCI-H460; assay: cells; type: cell-based; settings: NCI-H460, 10^−5 M, 48 h
[12] = system: HCT-116; assay: cells; type: cell-based; settings: HCT-116, 10^−5 M, 48 h
[13] = system: HL-60 (TB); assay: cells; type: cell-based; settings: HL-60(TB), 10^−5 M, 48 h
[14] = system: SK-OV-3; assay: cells; type: cell-based; settings: SK-OV-3, 10^−5 M, 48 h
[15] = system: U251; assay: cells; type: cell-based; settings: U251, 10^−5 M, 48 h
[16] = system: MOLT-4; assay: cells; type: cell-based; settings: MOLT-4, 10^−5 M, 48 h
[17] = system: OVCAR-3; assay: cells; type: cell-based; settings: OVCAR-3, 10^−5 M, 48 h
[18] = system: OVCAR-4; assay: cells; type: cell-based; settings: OVCAR-4, 10^−5 M, 48 h
[19] = system: DU-145; assay: cells; type: cell-based; settings: DU-145, 10^−5 M, 48 h
[20] = system: UACC-62; assay: cells; type: cell-based; settings: UACC-62, 10^−5 M, 48 h
[21] = system: OVCAR-5; assay: cells; type: cell-based; settings: OVCAR-5, 10^−5 M, 48 h
[22] = system: MDA-MB-468; assay: cells; type: cell-based; settings: MDA-MB-468, 10^−5 M, 48 h
[23] = system: HOP-92; assay: cells; type: cell-based; settings: HOP-92, 10^−5 M, 48 h
[24] = system: BT-549; assay: cells; type: cell-based; settings: BT-549, 10^−5 M, 48 h
[25] = system: NCI-60 panel of tumor cell lines; settings: for Average G%: average over tested NCI-60 cell lines, 10^−5 M (10 μM), 48 h
[26] = system: HCT-15; assay: cells; type: cell-based; settings: HCT-15, 10^−5 M, 48 h
[27] = system: A549/ATCC; assay: cells; type: cell-based; settings: A549/ATCC, 10^−5 M, 48 h
[28] = system: T-47D; assay: cells; type: cell-based; settings: T-47D, 10^−5 M, 48 h
[29] = system: NCI-H23; assay: cells; type: cell-based; settings: NCI-H23, 10^−5 M, 48 h
[30] = system: NCI-H322M; assay: cells; type: cell-based; settings: 10^−5 M, 48 h
[31] = system: MCF7; assay: cells; type: cell-based; settings: MCF7, 10^−5 M, 48 h
[32] = system: SNB-75; assay: cells; type: cell-based; settings: SNB-75, 10^−5 M, 48 h
[33] = system: CCRF-CEM; assay: cells; type: cell-based; settings: 10^−5 M, 48 h
[34] = system: HOP-62; assay: cells; type: cell-based; settings: HOP-62, 10^−5 M, 48 h
[35] = system: UO-31; assay: cells; type: cell-based; settings: UO-31, 10^−5 M, 48 h
[36] = system: SR; assay: cells; type: cell-based; settings: 10^−5 M, 48 h
[37] = system: MDA-MB-435; assay: cells; type: cell-based; settings: MDA-MB-435, 10^−5 M, 48 h
[38] = system: OVCAR-8; assay: cells; type: cell-based; settings: OVCAR-8, 10^−5 M, 48 h
[39] = system: SNB-19; assay: cells; type: cell-based; settings: SNB-19, 10^−5 M, 48 h
[40] = system: KM 12; assay: cells; type: cell-based; settings: KM 12, 10^−5 M, 48 h
[41] = system: HCC-2998; assay: cells; type: cell-based; settings: HCC-2998, 10^−5 M, 48 h
[42] = system: HT29; assay: cells; type: cell-based; settings: HT29, 10^−5 M, 48 h
[43] = system: SW-620; assay: cells; type: cell-based; settings: SW-620, 10^−5 M, 48 h
[44] = system: SF-295; assay: cells; type: cell-based; settings: SF-295, 10^−5 M, 48 h
[45] = system: SN12C; assay: cells; type: cell-based; settings: 10^−5 M, 48 h
[46] = system: SF-268; assay: cells; type: cell-based; settings: SF-268, 10^−5 M, 48 h
[47] = system: SK-MEL-2; assay: cells; type: cell-based; settings: SK-MEL-2, 10^−5 M, 48 h
[48] = system: SK-MEL-5; assay: cells; type: cell-based; settings: SK-MEL-5, 10^−5 M, 48 h
[49] = system: RXF 393; assay: cells; type: cell-based; settings: RXF 393, 10^−5 M, 48 h
[50] = system: LOX IMVI; assay: cells; type: cell-based; settings: 10^−5 M, 48 h
[51] = system: NCI-H522; assay: cells; type: cell-based; settings: NCI-H522, 10^−5 M, 48 h
[52] = system: RPMI-8226; assay: cells; type: cell-based; settings: RPMI-8226, 10^−5 M, 48 h
[53] = system: EKVX; assay: NCI-60 SRB screen, Non-small cell lung cancer; type: cell-based, human; settings: 10^−5 M, 48 h
[54] = system: A498; assay: NCI-60 SRB screen, Renal cancer; type: cell-based, human; settings: A498, 10^−5 M, 48 h
[55] = ERK2 IC50 at 100 μM ATP /10mM Ets-1, Table 4

- IC50 [1, 55]: 59 ± 8.2 µM
Structure (SMILES): Cc1ccc2[nH]c(=O)c3c4c(oc3c2c1)C(=O)c1ccccc1C4=O [3d, 2-Methylnaphtho[2′,3′:4,5]furo[3,2-c]quinoline-6,7,12(5H)-trione]

- IC50 [1, 55]: > 100 µM
Structure (SMILES): O=C1c2ccccc2C(=O)c2c1oc1c2c(=O)[nH]c2ccc(Br)cc21 [3c, 2-Bromonaphtho[2′,3′:4,5]furo[3,2-c]quinoline-6,7,12(5H)-trione]

Structure (SMILES): CCn1c(=O)c2c(=O)c3c4c(oc3oc2c2ccccc21)C(=O)c1ccccc1C4=O [5b, 5-Ethyl-5H-naphthalen[2″,3″:4′,5′]furo[3′,2′:4′,5,6]pyrano[3,2-c]quinoline-6,7,8,13-tetraone]
- Growth percent (G%) [2]: 89.81%
- Growth percent (G%) [3]: 89.92%
- Growth percent (G%) [4]: 68.31%
- Growth percent (G%) [5]: 79.61%
- Growth percent (G%) [6]: 112.5%
- Growth percent (G%) [7]: 106.96%
- Growth percent (G%) [8]: 99.44%
- Growth percent (G%) [9]: 28.57%
- Growth percent (G%) [10]: 81.82%
- Growth percent (G%) [11]: 83.68%
- Growth percent (G%) [12]: 34.6%
- Growth percent (G%) [13]: −18.8%
- Growth percent (G%) [14]: 102.05%
- Growth percent (G%) [15]: 57.67%
- Growth percent (G%) [16]: −24.49%
- Growth percent (G%) [17]: −16.31%
- Growth percent (G%) [18]: −99.52%
- Growth percent (G%) [19]: 42.4%
- Growth percent (G%) [20]: 63.95%
- Growth percent (G%) [21]: 117.77%
- Growth percent (G%) [22]: −9.96%
- Growth percent (G%) [23]: 50.81%
- Growth percent (G%) [24]: 93.67%
- Average G% [25]: 65.81%
- Growth percent (G%) [26]: 79.63%
- Growth percent (G%) [27]: 82.36%
- Growth percent (G%) [28]: 85.06%
- Growth percent (G%) [29]: 66.79%
- Growth percent (G%) [30]: 97.72%
- Growth percent (G%) [31]: 92.37%
- Growth percent (G%) [32]: 119.73%
- Growth percent (G%) [33]: 2.47%
- Growth percent (G%) [34]: 80.29%
- Growth percent (G%) [35]: 112.5%
- Growth percent (G%) [36]: 80.76%
- Growth percent (G%) [37]: 95.88%
- Growth percent (G%) [38]: 10.25%
- Growth percent (G%) [39]: 90.17%
- Growth percent (G%) [40]: 86.61%
- Growth percent (G%) [41]: 100.59%
- Growth percent (G%) [42]: 63.02%
- Growth percent (G%) [43]: 73.47%
- Growth percent (G%) [44]: 95.07%
- Growth percent (G%) [45]: 106.07%
- Growth percent (G%) [46]: 84.32%
- IC50 ([1]; read-out: ERK2 IC50 at 100 μM ATP /10mM Ets-1, Table 4): 8.3 ± 1.5 µM
- Growth percent (G%) [47]: 79.89%
- Growth percent (G%) [48]: 67.42%
- Growth percent (G%) [49]: 72.63%
- Growth percent (G%) [50]: 32.39%
- Growth percent (G%) [51]: 65.5%
- Growth percent (G%) [52]: 33.49%

Structure (SMILES): Cn1c(=O)c2c3c(oc2c2ccccc21)C(=O)c1ccccc1C3=O [3e, 5-Methylnaphtho[2′,3′:4,5]furo[3,2-c]quinoline-6,7,12(5H)-trione]
- Growth percent (G%) [2]: 85.59%
- Growth percent (G%) [3]: 97.17%
- Growth percent (G%) [4]: 68.65%
- Growth percent (G%) [5]: 75.49%
- Growth percent (G%) [6]: 113.45%
- Growth percent (G%) [7]: 111.89%
- Growth percent (G%) [8]: 73.22%
- Growth percent (G%) [9]: 68.79%
- Growth percent (G%) [10]: 64.38%
- Growth percent (G%) [53]: 70.67%
- Growth percent (G%) [11]: 78.50%
- Growth percent (G%) [12]: 71.69%
- Growth percent (G%) [14]: 93.55%
- Growth percent (G%) [15]: 90.22%
- Growth percent (G%) [16]: 2.39%
- Growth percent (G%) [17]: 21.58%
- Growth percent (G%) [18]: 4.38%
- Growth percent (G%) [19]: 90.97%
- Growth percent (G%) [20]: 77.03%
- Growth percent (G%) [21]: 119.92%
- Growth percent (G%) [22]: −9.91%
- Growth percent (G%) [23]: 100.92%
- Growth percent (G%) [24]: 77.38%
- NCI Cytotoxicity Screening Average G% ([25]; Table 4, 10 μM one-dose screen): 74%
- Average G% [25]: 74% and 74.32%
- Growth percent (G%) [26]: 85.01%
- Growth percent (G%) [27]: 81.67%
- Growth percent (G%) [28]: 9.70%
- Growth percent (G%) [29]: 78.33%
- Growth percent (G%) [30]: 96.16%
- Growth percent (G%) [31]: 68.38%
- Growth percent (G%) [32]: 64.39%
- Growth percent (G%) [33]: 19.07%
- Growth percent (G%) [34]: 81.77%
- Growth percent (G%) [35]: 54.76%
- Growth percent (G%) [37]: 103.73%
- Growth percent (G%) [38]: 85.32%
- Growth percent (G%) [39]: 93.29%
- Growth percent (G%) [40]: 91.54%
- Growth percent (G%) [41]: 101.82%
- Growth percent (G%) [42]: 73.69%
- Growth percent (G%) [43]: 86.24%
- Growth percent (G%) [45]: 81.84%
- Growth percent (G%) [46]: 95.35%
- IC50 [1, 55]: 21 ± 5.6 µM
- Growth percent (G%) [47]: 92.64%
- Growth percent (G%) [48]: 76.95%
- Growth percent (G%) [49]: 100.91%
- Growth percent (G%) [50]: 76.59%
- Growth percent (G%) [51]: 50.55%
- Growth percent (G%) [54]: 93.29%
- Growth percent (G%) [52]: 51.06%
